Values after ≈ are worked out from the molar mass of the structure shown.
Experiments:
Type in all cases: functional
Enterococcus faecalis [1] = assay: Minimum inhibitory concentration against Enterococcus faecalis MTCC 439
Summary of the method: (§1)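 Microbroth dilution MIC determination, with results expressed in μg/mL. Where run in triplicate, the highest MIC of the three replicates is the value reported.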

Bacillus pumilus = assay: Minimum inhibitory concentration against Bacillus pumilus MTCC 1607; summary of the method: as §1
Bacillus cereus = assay: Minimum inhibitory concentration against Bacillus cereus MTCC 430; summary of the method: as §1
[2] = tested on: Staphylococcus epidermidis; assay: Minimum inhibitory concentration against Staphylococcus epidermidis MTCC 155; summary of the method: as §1
Streptococcus pyogenes = assay: Minimum inhibitory concentration against Streptococcus pyogenes MTCC 442; summary of the method: as §1
Staphylococcus aureus [3] = assay: Minimum inhibitory concentration against Staphylococcus aureus MTCC 96; summary of the method: as §1
Enterococcus faecalis [4] = assay: Minimum inhibitory concentration against Enterococcus faecalis ATCC 14506; summary of the method: as §1
Staphylococcus aureus [5] = assay: Minimum inhibitory concentration against Staphylococcus aureus ATCC 29213; summary of the method: as §1
Staphylococcus aureus [6] = assay: Minimum inhibitory concentration against Staphylococcus aureus ATCC 25923; summary of the method: as §1
Staphylococcus aureus [7] = assay: Minimum inhibitory concentration against Staphylococcus aureus ATCC 14154; summary of the method: as §1
Klebsiella pneumoniae = assay: Minimum inhibitory concentration against Klebsiella pneumoniae ATCC 10031; summary of the method: as §1

| Structure (SMILES) | MIC (Enterococcus faecalis [1]) [µg/mL] | MIC (Bacillus pumilus) [µg/mL] | MIC (Bacillus cereus) [µg/mL] | MIC [2] [µg/mL] | MIC (Streptococcus pyogenes) [µg/mL] | MIC (Staphylococcus aureus [3]) [µg/mL] | MIC (Enterococcus faecalis [4]) [µg/mL] | MIC (Staphylococcus aureus [5]) [µg/mL] | MIC (Staphylococcus aureus [6]) [µg/mL] | MIC (Staphylococcus aureus [7]) [µg/mL] | MIC (Klebsiella pneumoniae) [µg/mL] |
| --- | --- | --- | --- | --- | --- | --- | --- | --- | --- | --- | --- |
| CC(=O)NC[C@H]1CN(c2ccc(N3CCN(C(=O)/C=C/c4ccc(OC(C)=O)c(OC(C)=O)c4)CC3)c(F)c2)C(=O)O1 | 2 (≈ 3.43 µM) | 2 (≈ 3.43 µM) | 2 (≈ 3.43 µM) | 1 (≈ 1.72 µM) | 4 (≈ 6.87 µM) | 4 (≈ 6.87 µM) |  |  |  |  |  |
| CC(=O)NC[C@H]1CN(c2ccc(N3CCN(C(=O)/C=C/c4ccc5c(c4)OCO5)CC3)c(F)c2)C(=O)O1 | 1 (≈ 1.96 µM) | 1 (≈ 1.96 µM) | 1 (≈ 1.96 µM) | 1 (≈ 1.96 µM) | 2 (≈ 3.92 µM) | 2 (≈ 3.92 µM) | 2 (≈ 3.92 µM) | 4 (≈ 7.84 µM) | 4 (≈ 7.84 µM) | 2 (≈ 3.92 µM) | > 16 |
| N=C(S)NC[C@H]1CN(c2ccc(N3CCN(C(=O)/C=C/c4ccc5c(c4)OCO5)CC3)c(F)c2)C(=O)O1 | 0.25 (≈ 0.474 µM) | 1 (≈ 1.9 µM) | 1 (≈ 1.9 µM) | 0.25 (≈ 0.474 µM) | 0.5 (≈ 0.948 µM) | 1 (≈ 1.9 µM) | 0.5 (≈ 0.948 µM) | 2 (≈ 3.79 µM) | 2 (≈ 3.79 µM) | 1 (≈ 1.9 µM) | > 16 |
| CC(=O)NC[C@H]1CN(c2ccc(N3CCN(C(=O)/C=C/c4ccc(OC(=O)C(C)(C)C)cc4)CC3)c(F)c2)C(=O)O1 | 8 (≈ 14.1 µM) | 8 (≈ 14.1 µM) | 16 (≈ 28.2 µM) | 4 (≈ 7.06 µM) | > 16 | > 16 |  |  |  |  |  |
| C/C(S)=N/C[C@H]1CN(c2ccc(N3CCN(C(=O)/C=C/c4ccccc4)CC3)c(F)c2)C(=O)O1 | 0.5 (≈ 1.04 µM) | 0.5 (≈ 1.04 µM) | 0.5 (≈ 1.04 µM) | 0.25 (≈ 0.518 µM) | 0.5 (≈ 1.04 µM) | 2 (≈ 4.14 µM) | 0.5 (≈ 1.04 µM) | 1 (≈ 2.07 µM) | 1 (≈ 2.07 µM) | 2 (≈ 4.14 µM) | > 16 |
| CC(=O)NC[C@H]1CN(c2ccc(N3CCN(C(=O)/C=C/c4ccc(-c5ccccc5)cc4)CC3)c(F)c2)C(=O)O1 | > 16 | > 16 | > 16 | > 16 | > 16 | > 16 |  |  |  |  |  |

Results, then the compound that gave them:

| MIC (Enterococcus faecalis [1]) [µg/mL] | MIC (Bacillus pumilus) [µg/mL] | MIC (Bacillus cereus) [µg/mL] | MIC [2] [µg/mL] | MIC (Streptococcus pyogenes) [µg/mL] | MIC (Staphylococcus aureus [3]) [µg/mL] | MIC (Enterococcus faecalis [4]) [µg/mL] | MIC (Staphylococcus aureus [5]) [µg/mL] | MIC (Staphylococcus aureus [6]) [µg/mL] | MIC (Staphylococcus aureus [7]) [µg/mL] | MIC (Klebsiella pneumoniae) [µg/mL] | Structure (SMILES) |
| --- | --- | --- | --- | --- | --- | --- | --- | --- | --- | --- | --- |
| 2 (≈ 3.9 µM) | 2 (≈ 3.9 µM) | 2 (≈ 3.9 µM) | 1 (≈ 1.95 µM) | 16 (≈ 31.2 µM) | 16 (≈ 31.2 µM) |  |  |  |  |  | CSc1ccc(/C=C/C(=O)N2CCN(c3ccc(N4C[C@H](CNC(C)=O)OC4=O)cc3F)CC2)cc1 |
| 1 (≈ 2.08 µM) | 1 (≈ 2.08 µM) | 1 (≈ 2.08 µM) | 0.5 (≈ 1.04 µM) | 2 (≈ 4.15 µM) | 1 (≈ 2.08 µM) |  |  |  |  |  | CC(=O)NC[C@H]1CN(c2ccc(N3CCN(C(=O)/C=C/c4ccc(N)cc4)CC3)c(F)c2)C(=O)O1 |
| 1 (≈ 2.07 µM) | 1 (≈ 2.07 µM) | 0.5 (≈ 1.04 µM) | 0.25 (≈ 0.518 µM) | 2 (≈ 4.14 µM) | 2 (≈ 4.14 µM) | 2 (≈ 4.14 µM) | 2 (≈ 4.14 µM) | 1 (≈ 2.07 µM) | 2 (≈ 4.14 µM) | > 16 | CC(=O)NC[C@H]1CN(c2ccc(N3CCN(C(=O)/C=C/c4ccc(O)cc4)CC3)c(F)c2)C(=O)O1 |
| 4 (≈ 7.64 µM) | 8 (≈ 15.3 µM) | 4 (≈ 7.64 µM) | 4 (≈ 7.64 µM) | 8 (≈ 15.3 µM) | 8 (≈ 15.3 µM) |  |  |  |  |  | CC(=O)NC[C@H]1CN(c2ccc(N3CCN(C(=O)/C=C/c4ccc(NC(C)=O)cc4)CC3)c(F)c2)C(=O)O1 |
| 4 (≈ 8.26 µM) | 4 (≈ 8.26 µM) | 4 (≈ 8.26 µM) | 2 (≈ 4.13 µM) | 8 (≈ 16.5 µM) | 16 (≈ 33 µM) |  |  |  |  |  | CC(=O)NC[C@H]1CN(c2ccc(N3CCN(C(=O)/C=C/c4ccc(F)cc4)CC3)c(F)c2)C(=O)O1 |
| 4 (≈ 7.14 µM) | 4 (≈ 7.14 µM) | 1 (≈ 1.78 µM) | 8 (≈ 14.3 µM) | 2 (≈ 3.57 µM) | 8 (≈ 14.3 µM) |  |  |  |  |  | CC(=O)NC[C@H]1CN(c2ccc(N3CCN(C(=O)/C=C/c4ccc(OS(C)(=O)=O)cc4)CC3)c(F)c2)C(=O)O1 |
